Reference: publication PMC6694902 (Journal of Taibah University Medical Sciences, 2017)
In brackets after ≈: the same amount, converted by molar mass. Several values for one entry are separate records, joined by “and”; a condition that tells them apart may be missing. Equal values may be shown once.

Legend:
[1] = tested on: Staphylococcus aureus (res); assay: Agar well diffusion, zone of inhibition; type: cell-based; conditions: mean ± S.D., n = 6; resistant to norfloxacin, ofloxacin, ampicillin, cefotaxime
Procedure, shortened: (§1)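 Agar well diffusion on nutrient agar. K. pneumoniae MTCC 109 came from IMTECH; S. aureus (res) was an Utkal University isolate. Plates were seeded with 1.5 × 10^6 CFU/mL suspensions (McFarland 0.5). Test compounds were dissolved in DMF (1 mg/mL stock) and placed in wells, with amoxicillin and ampicillin as references. Plates were kept at 37 °C for 18–24 h, then zones were read.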

[2] = DPPH radical scavenging assay; type: biochemical; conditions: mean ± S.D., n = 3; for IC50 (DPPH radical scavenging): graphically determined
Procedure, shortened: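 DPPH scavenging, a modified method, was read as absorbance at 517 nm for test compounds at several concentrations. BHT served as standard, and DPPH in methanol served as control. Percent inhibition was calculated from control and sample absorbances, and IC50 was obtained graphically. Data were analysed by one-way ANOVA with Dunnett's post hoc test.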

[3] = tested on: Klebsiella pneumoniae (MTCC 109); assay: Agar well diffusion, zone of inhibition; type: cell-based; conditions: mean ± S.D., n = 6
Procedure, shortened: as §1

Cryptococcus neoformans [4] = assay: Agar well diffusion, zone of inhibition; type: cell-based; conditions: mean ± S.D., n = 6
Procedure, shortened: (§2)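 Agar well diffusion on Sabouraud dextrose agar. C. albicans MTCC 3017 came from IMTECH; C. neoformans was an Utkal University strain. Plates were seeded with 1.5 × 10^6 CFU/mL suspensions (McFarland 0.5). Test compounds were dissolved in DMF (1 mg/mL stock) and loaded into wells, with fluconazole as reference. Incubation was 37 °C for 18–24 h, and zones were measured.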

[5] = tested on: Candida albicans (MTCC 3017); assay: Minimum inhibitory concentration; type: cell-based; conditions: for MIC: Candida albicans, MTCC3017, read-out: Minimum inhibitory concentration (MIC), C. albicans; for Minimum inhibitory concentration (MIC), C. albicans: 31.25–500 µg/mL tested, 37 °C, 18–24 h
Procedure, shortened: (§3)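 MIC was determined in agar wells on Sabouraud dextrose agar seeded with the fungal strain (McFarland 0.5, 1.5 × 10^6 CFU/mL). DMF stocks at 1 mg/mL were diluted two-fold to five levels (31.25–500 µg/mL) and loaded into wells, with fluconazole as reference. After 18–24 h at 37 °C, the lowest inhibitory concentration was taken as the MIC.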

Escherichia coli (res) [6] = assay: Agar well diffusion, zone of inhibition; type: cell-based; conditions: mean ± S.D., n = 6; resistant to norfloxacin, ofloxacin, ampicillin, cefixime, nitrofurantoin
Procedure, shortened: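 Clinical isolate from a faecal sample (Bhubaneswar hospital). Nutrient agar plates were seeded with a 1.5 × 10^6 CFU/mL suspension matched to McFarland 0.5. Test compound was loaded into the agar wells from a DMF stock (1 mg/mL). Plates were incubated at 37 °C for 18–24 h and the inhibition zone was read. Amoxicillin and ampicillin were the reference antibiotics.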

[7] = tested on: Staphylococcus aureus (res); assay: Minimum inhibitory concentration; type: cell-based; conditions: for MIC: Staphylococcus aureus, read-out: Minimum inhibitory concentration (MIC), S. aureus (res), 31.25–500 µg/mL tested, 37 °C, 18–24 h; for Minimum inhibitory concentration (MIC), S. aureus (res): 31.25–500 µg/mL tested, 37 °C, 18–24 h
Procedure, shortened: (§4)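 MIC was determined in nutrient agar wells seeded with bacteria (McFarland 0.5, 1.5 × 10^6 CFU/mL). E. coli (res) and S. aureus (res) were clinical isolates; K. pneumoniae was MTCC 109. DMF stocks at 1 mg/mL were diluted two-fold to five levels (31.25–500 µg/mL) in wells, with amoxicillin and ampicillin as references. Plates were incubated at 37 °C for 18–24 h.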

Cryptococcus neoformans [8] = assay: Minimum inhibitory concentration; type: cell-based; conditions: for MIC: Cryptococcus neoformans, read-out: Minimum inhibitory concentration (MIC), C. neoformans; for Minimum inhibitory concentration (MIC), C. neoformans: 31.25–500 µg/mL tested, 37 °C, 18–24 h
Procedure, shortened: as §3

[9] = tested on: Candida albicans (MTCC 3017); assay: Agar well diffusion, zone of inhibition; type: cell-based; conditions: mean ± S.D., n = 6
Procedure, shortened: as §2

Escherichia coli (res) [10] = assay: Minimum inhibitory concentration; type: cell-based; conditions: for MIC: Escherichia coli, read-out: Minimum inhibitory concentration (MIC), E. coli (res), 31.25–500 µg/mL tested, 37 °C, 18–24 h; for Minimum inhibitory concentration (MIC), E. coli (res): 31.25–500 µg/mL tested, 37 °C, 18–24 h
Procedure, shortened: as §4

[11] = tested on: Klebsiella pneumoniae (MTCC 109); assay: Minimum inhibitory concentration; type: cell-based; conditions: for Minimum inhibitory concentration (MIC), K. pneumoniae: 31.25–500 µg/mL tested, 37 °C, 18–24 h
Procedure, shortened: as §4

Row | Compound | zone of inhibition, S. aureus (res) [1] | % Inhibition (DPPH) ([2]; Conc. 10 μg/mL) [%] | % Inhibition (DPPH) ([2]; Conc. 30 μg/mL) [%] | % Inhibition (DPPH) ([2]; Conc. 50 μg/mL) [%] | % Inhibition (DPPH) ([2]; Conc. 70 μg/mL) [%] | IC50 (DPPH radical scavenging) [2] [µg/mL] | zone of inhibition, K. pneumoniae [3] | zone of inhibition, C. neoformans (Cryptococcus neoformans [4]) [mm] | MIC [5] [µg/mL] | zone of inhibition, E. coli (res) (Escherichia coli (res) [6]) | MIC [7] [µg/mL] | MIC (Cryptococcus neoformans [8]) [µg/mL] | zone of inhibition, C. albicans [9] [mm] | MIC (Escherichia coli (res) [10]) [µg/mL] | MIC ([11]; Klebsiella pneumoniae, MTCC109, read-out: Minimum inhibitory concentration (MIC), K. pneumoniae, 31.25–500 µg/mL tested, 37 °C, 18–24 h) [µg/mL] | Minimum inhibitory concentration (MIC), K. pneumoniae [11] [µg/mL] | Minimum inhibitory concentration (MIC), C. albicans [5] [µg/mL] | Minimum inhibitory concentration (MIC), S. aureus (res) [7] [µg/mL] | Minimum inhibitory concentration (MIC), E. coli (res) (Escherichia coli (res) [10]) [µg/mL] | Minimum inhibitory concentration (MIC), C. neoformans (Cryptococcus neoformans [8]) [µg/mL]
1 | Cc1cc(N=Nc2ccc(O)c(C=Nc3nc(-c4ccccc4)cs3)c2)ccc1Br [5a(Lig), 4-[(4-bromo-3-methylphenyl)diazenyl)-2-[(4-phenylthiazol-2-ylimino)methyl]phenol] | 15.83 ± 2.79^∗ mm | 27.99 ± 0.04 | 39.34 ± 0.02 | 49.09 ± 0.07 | 63.9 ± 0.05 | 56 ± 0.78 (≈ 117 µM) | 12.67 ± 2.25 mm | 13.33 ± 1.37 | 250 (≈ 524 µM) | 13.67 ± 2.34 mm | 31.2 (≈ 65.5 µM) | 250 (≈ 524 µM) | 12.17 ± 2.23 | – | – | – | – | – | – | –
2 | Cc1cc(N=Nc2ccc(O)c(C=Nc3nc(-c4ccc(Cl)cc4)cs3)c2)ccc1Br [5b(Lig), 4-[(4-bromo-3-methylphenyl)diazenyl]-2-[(4-(4-chlorophenyl)thiazol-2-ylimino)methyl]phenol] | 11.5 ± 1.87 mm | 19.26 ± 0.04 | 38.53 ± 0.09 | 48.33 ± 0.07 | 79.89 ± 0.06 | 52 ± 1.13 (≈ 102 µM) | 13.5 ± 2.43 mm | 12.33 ± 1.75 | 250 (≈ 488 µM) | 15.33 ± 2.07 mm | – | 250 (≈ 488 µM) | 12 ± 1.27 | 31.2 (≈ 61.1 µM) | – | – | – | – | – | –
3 | Cc1cc(C(C)(C)C)c(O)c(C(C)(C)C)c1 [BHT, butylated hydroxy toluene, reference compound] | – | 32.32 ± 0.01 | 49.54 ± 0.01 | 59.99 ± 0.10 | 87.74 ± 0.06 | 31 ± 0.70 (≈ 141 µM) | – | – | – | – | – | – | – | – | – | – | – | – | – | –
4 | Cc1cc(N=Nc2ccc(O)c(C=O)c2)ccc1Br [Compound 4e, 5-[(4-Bromo-3-methylphenyl)diazenyl]-2-hydroxybenzaldehyde] | 16.17 ± 2.04^∗ mm | 17.96 ± 0.03 | 29.54 ± 0.05 | 33.64 ± 0.09 | 56.39 ± 0.08 | 72 ± 1.4 (≈ 226 µM) | 15.17 ± 2.14 mm | 12.5 ± 1.52 | 500 (≈ 1570 µM) | 15.83 ± 1.47^∗ mm | 31.2 (≈ 97.9 µM) | 250 (≈ 783 µM) | 10.17 ± 1.84 | 31.2 (≈ 97.9 µM) | 31.2 (≈ 97.9 µM) | – | – | – | – | –
5 | Cc1cc(N=Nc2ccc([O][Cu][O]c3ccc(N=Nc4ccc(Br)c(C)c4)cc3C=Nc3nc(-c4ccccc4)cs3)c(C=Nc3nc(-c4ccccc4)cs3)c2)ccc1Br [Compound 6b, Bis[{4-((4-bromo-3-methylphenyl)diazenyl)-2-((4-phenylthiazol-2-ylimino)methyl)phenoxy}] copper,] | 18.33 ± 1.75^∗ mm | 28.43 ± 0.07 | 41.83 ± 0.02 | 51.41 ± 0.05 | 79.97 ± 0.06 | 48 ± 0.89 | 16 ± 2.37^∗ mm | 12.67 ± 1.51 | – | 15.83 ± 1.84^∗ mm | – | – | 13.33 ± 2.34 | – | – | 31.25 | 125 | 31.25 | 31.25 | 250
6 | Cc1cc(N=Nc2ccc([O][Ni][O]c3ccc(N=Nc4ccc(Br)c(C)c4)cc3C=Nc3nc(-c4ccccc4)cs3)c(C=Nc3nc(-c4ccccc4)cs3)c2)ccc1Br [Compound 6c, Bis[{4-((4-bromo-3-methylphenyl)diazenyl)-2-((4-phenylthiazol-2-ylimino)methyl)phenoxy}] nickel] | 14.83 ± 1.84 mm | 25.43 ± 0.08 | 39.65 ± 0.09 | 61.41 ± 0.04 | 83.11 ± 0.04 | 40 ± 0.59 | 14.67 ± 3.14 mm | 15.83 ± 1.84 | – | – | – | – | 11.33 ± 1.51 | – | – | 62.5 | 250 | 62.5 | – | 31.25
7 | Cc1cc(N=Nc2ccc([O][Co][O]c3ccc(N=Nc4ccc(Br)c(C)c4)cc3C=Nc3nc(-c4ccc(Cl)cc4)cs3)c(C=Nc3nc(-c4ccc(Cl)cc4)cs3)c2)ccc1Br [Compound 6d, Bis[4-{(4-bromo-3-methylphenyl)diazenyl}-2-{(4-(4-chlorophenyl)thiazol-2-ylimino)methyl}phenoxy]cobalt] | 16.83 ± 2.71 mm and 16.83 ± 2.71^∗ mm | 36.53 ± 0.02 | 43.03 ± 0.04 | 61.97 ± 0.08 | 73.78 ± 0.07 | 38 ± 1.4 | 16.17 ± 2.99 mm and 16.17 ± 2.99^∗ mm | 12.17 ± 2.71 | – | 15.5 ± 3.21 mm and 15.5 ± 3.21^∗ mm | – | – | 12.67 ± 2.34 | – | – | 31.25 | 250 | 31.25 | 31.25 | 250
8 | Cc1cc(N=Nc2ccc([O][Ni][O]c3ccc(N=Nc4ccc(Br)c(C)c4)cc3C=Nc3nc(-c4ccc(Cl)cc4)cs3)c(C=Nc3nc(-c4ccc(Cl)cc4)cs3)c2)ccc1Br [Compound 6f, bis[4-{(4-bromo-3-methylphenyl)diazenyl}-2-{(4-(4-chlorophenyl)thiazol-2-ylimino)methyl}phenoxy] nickel] | 15.17 ± 1.94 mm | 39.73 ± 0.02 | 53.38 ± 0.03 | 63.38 ± 0.01 | 79.53 ± 0.02 | – | 16.67 ± 1.37^∗ mm | 10.33 ± 1.75 | – | – | – | – | 12.5 ± 1.52 | – | – | 31.25 | 125 | 31.25 | – | 250
